ChEMBL document CHEMBL3585296, “Flavonoids from Perovskia atriplicifolia and Their in Vitro Displacement of the Respective Radioligands for Human Opioid and Cannabinoid Receptors” (J Nat Prod, 2015)

Experiments:
[1] = biological target: Cannabinoid receptor 2 (Homo sapiens) (UniProt P34972); test: Displacement of [3H]-CP55940 from human CB2 receptor transfected into HEK293 cells at 10 uM by microplate scintillation counting; format: cell-based
Procedure, shortened: (§1)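 HEK293 cells stably expressing cloned human CB1 or CB2 were grown in DMEM/F-12 with 0.5 mg/mL G418. Membranes were made by sonication and differential centrifugation. Compound at 10 μM (independent triplicate dilutions) was incubated with [3H]-CP 55,940, at 1.6975 nM for CB1 or 1.959 nM for CB2. Membrane was 5 μg for CB1 or 1 μg for CB2. Incubation was 90 min at 37 °C in Tris/EDTA/NaCl/0.2% BSA, pH 7.4. Bound label was collected on GF/C filters. Nonspecific binding was defined with 10 μM CP-55,940. Results are given as % displacement.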

[2] = biological target: T1, Delta-type opioid receptor (Homo sapiens, UniProt P41143); test: Displacement of [3H]DPDPE from delta opioid receptor (unknown origin) transfected into HEK293 cells at 10 uM by microplate scintillation counting; format: cell-based
T1 sequence (P41143 whole entry): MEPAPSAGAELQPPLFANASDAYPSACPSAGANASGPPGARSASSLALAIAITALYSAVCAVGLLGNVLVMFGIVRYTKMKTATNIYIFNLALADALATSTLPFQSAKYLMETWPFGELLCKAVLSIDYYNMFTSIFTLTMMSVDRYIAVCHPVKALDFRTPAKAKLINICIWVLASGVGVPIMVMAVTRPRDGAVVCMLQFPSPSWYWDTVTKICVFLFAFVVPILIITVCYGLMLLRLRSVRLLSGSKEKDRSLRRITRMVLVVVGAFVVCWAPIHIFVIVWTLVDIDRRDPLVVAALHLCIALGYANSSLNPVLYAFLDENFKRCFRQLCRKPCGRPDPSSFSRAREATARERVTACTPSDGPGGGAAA
Procedure, shortened: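 HEK293 cells stably expressing the δ opioid receptor were kept in DMEM with 0.2 mg/mL G418. Compound at 10 μM (triplicate dilutions) was incubated with 0.99 nM [3H]-DPDPE and 20 μg membrane for 60 min in 50 mM Tris-HCl, pH 7.4. Bound label was collected by GF/B filtration. Nonspecific binding was defined with 10 μM DPDPE. Results are given as % displacement.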

[3] = biological target: Cannabinoid receptor 1 (Homo sapiens) (UniProt P21554); test: Displacement of [3H]-CP55940 from human CB1 receptor transfected into HEK293 cells at 10 uM by microplate scintillation counting; format: cell-based; procedure, shortened: as §1
Sequence of Cannabinoid receptor 1 (Homo sapiens) (P21554 whole entry): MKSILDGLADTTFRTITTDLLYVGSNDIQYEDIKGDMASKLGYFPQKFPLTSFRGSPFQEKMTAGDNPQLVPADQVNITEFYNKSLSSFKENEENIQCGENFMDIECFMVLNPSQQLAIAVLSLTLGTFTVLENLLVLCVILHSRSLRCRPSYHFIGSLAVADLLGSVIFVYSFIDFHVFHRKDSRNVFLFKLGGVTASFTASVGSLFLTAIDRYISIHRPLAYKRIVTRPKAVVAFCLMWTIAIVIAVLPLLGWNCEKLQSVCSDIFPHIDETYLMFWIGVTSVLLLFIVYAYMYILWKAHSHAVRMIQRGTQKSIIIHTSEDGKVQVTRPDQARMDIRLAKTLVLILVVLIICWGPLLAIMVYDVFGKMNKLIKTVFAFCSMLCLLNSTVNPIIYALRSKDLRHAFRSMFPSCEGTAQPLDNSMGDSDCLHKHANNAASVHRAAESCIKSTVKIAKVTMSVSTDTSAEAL

[4] = biological target: T1, Delta-type opioid receptor; test: Displacement of [3H]DPDPE from delta opioid receptor (unknown origin) transfected into HEK293 cells by microplate scintillation counting; format: cell-based
[5] = biological target: T1, Delta-type opioid receptor; test: Agonist activity at human delta opioid receptor transfected into HEK293 cells assessed as effect on [35S]-GTPgammaS binding at 300 uM; format: functional, cell-based
Procedure, shortened: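 Modified GTPγ[35S] functional assay. Tested at 300 μM. Binding is expressed as percent of the maximal GTPγ[35S] binding given by the full agonist DPDPE.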

Sequence of Cannabinoid receptor 2 (Homo sapiens) (P34972 whole entry): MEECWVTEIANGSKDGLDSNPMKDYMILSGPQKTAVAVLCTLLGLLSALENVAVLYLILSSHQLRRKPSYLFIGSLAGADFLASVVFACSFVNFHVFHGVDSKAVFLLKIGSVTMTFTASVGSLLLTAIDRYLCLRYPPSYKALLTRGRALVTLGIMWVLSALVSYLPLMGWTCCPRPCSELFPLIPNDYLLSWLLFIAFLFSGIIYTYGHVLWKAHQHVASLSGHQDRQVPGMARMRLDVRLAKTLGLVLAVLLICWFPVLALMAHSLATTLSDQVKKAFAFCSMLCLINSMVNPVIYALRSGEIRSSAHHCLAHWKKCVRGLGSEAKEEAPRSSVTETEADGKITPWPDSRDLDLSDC

SMILES | Activity [1] | Activity [2] | Activity [3] | Ki [4] | Activity [5]
COc1ccc(-c2cc(=O)c3c(O)c(OC)c(O)cc3o2)cc1OC | 12.5% | 19.9% | 0.3% | – | –
COc1ccc(-c2cc(=O)c3c(O)c(OC)c(O)cc3o2)cc1 [PECTOLINARIGENIN] | 13.5% | 79.9% | 19.3% | 8.4 µM | 48%
COc1ccc(-c2cc(=O)c3c(O)c(OC)c(OC)cc3o2)cc1 [SALVIGENIN] | 8.3% | 31.6% | 1.7% | > 26 µM | 88%
COc1ccc(-c2cc(=O)c3c(O)c(OC)c(OC)cc3o2)cc1OC | 4.2% | 86% | 3% | 3.1 µM | 32%
